Results from ChEMBL document CHEMBL1131493, “Inhibitors of farnesyl protein transferase. 4-Amido, 4-carbamoyl, and 4-carboxamido derivatives of 1-(8-chloro-6,11-dihydro-5H-benzo[5,6]- cyclohepta[1,2-b]pyridin-11-yl)piperazine and 1-(3-bromo-8-chloro-6,11- dihydro-5H-benzo[5,6]cyclohepta[1,2-b]pyridin-11-yl)piperazine” (J Med Chem, 1998).

Tests used:
[1] = biological target: geranylgeranyltransferase type-I (Rattus norvegicus, UniProt P53610+Q04631); assay: Inhibition of rat Geranylgeranyl transferase (GGPT); format: protein-complex assay
[2] = biological target: T1, Protein farnesyltransferase (Homo sapiens, UniProt P49354+P49356); assay: Inhibition of Farnesyltransferase from Ras-CVLS or Ras-CVLL in Cos-7 monkey kidney cells; format: cell-based, Chlorocebus aethiops
[3] = biological target: T1, Protein farnesyltransferase; assay: In vitro inhibition of farnesyltransferase farnesylation of the H-ras oncogene; format: protein-complex assay
[4] = In vivo antitumor efficacy in nude mice by injecting a dose of 25 mg/kg, as HCl salt in saline solution, iv and the total drug exposure was determined. (0-24hr); format: ADME, organism-based; parameters: time < 24 hr, dose 25 mg/kg, route intravenous; conditions: mouse
[5] = In vivo antitumor efficacy in nude mice by injecting a dose of 25 mg/kg, as HCl salt in saline solution, perorally and the total drug exposure was determined (0-24hr); format: ADME, organism-based; parameters: time < 24 hr, dose 25 mg/kg, route oral; conditions: mouse, po
[6] = Oral bioavailability in mouse (nude) (dose 25 mg/kg i.v.); format: ADME, organism-based; conditions: in vivo
[7] = (§1) Maximal plasma concentration in nude mice after 25 mg/kg oral dose; format: ADME, organism-based; parameters: dose 25 mg/kg, route oral; conditions: mouse
Mus musculus [8] = assay: In vivo antitumor efficacy in nude mice by injecting a dose of 25 mg/kg, as HCl salt in saline solution, perorally and the duration of action was reported; format: ADME, organism-based; parameters: dose 25 mg/kg, route oral; conditions: po
[9] = In vivo antitumor efficacy in nude mice by injecting a dose of 25 mg/kg, as HCl salt in saline solution, iv and the serum half-life was determined; format: ADME, organism-based; parameters: dose 25 mg/kg, route intravenous; conditions: mouse
[10] = In vivo antitumor efficacy in nude mice 0-24 hr after peroral dose of 25 mg/kg expressed as Area under the curve; format: ADME, organism-based; parameters: time < 24 hr, dose 25 mg/kg, route oral; conditions: nude, mouse, po
Procedure, shortened: (§2)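 Serum pharmacokinetics in nude mice or cynomolgus monkeys after oral (po) or iv dosing. Compounds were given as hydrochloride salts in 20% HPβCD unless otherwise noted. Other formulations were the hydrochloride salt in saline, the micronized free base in 20% HPβCD or corn oil (po) with saline for iv, or the hydrochloride salt in 0.4% methyl cellulose (po).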

[11] = Oral bioavailability in mouse (nude) (dose of 25 mg/kg); format: ADME, organism-based; conditions: in vivo; procedure, shortened: as §2
[12] = as §1; format: ADME, organism-based; parameters: dose 25 mg/kg, route oral; conditions: mouse; procedure, shortened: as §2; remark: listed apart in the source
Mus musculus [13] = assay: In vivo antitumor efficacy after peroral dose of 25 mg/kg in mice expressed as duration for which compound was present above IC50; format: ADME, organism-based; parameters: dose 25 mg/kg, route oral; conditions: po; procedure, shortened: as §2
[14] = In vivo antitumor efficacy in nude mice by injecting a dose of 25 mg/kg iv and serum half-life was determined; format: ADME, organism-based; parameters: dose 25 mg/kg, route intravenous; conditions: mouse; procedure, shortened: as §2

| Structure (SMILES) | IC50 [1] [nM] | IC50 [2] [nM] | IC50 [3] [nM] | also measured |
| --- | --- | --- | --- | --- |
| O=C(CN1C(=O)c2ccccc2C1=O)N1CCN(C2c3ccc(Cl)cc3CCc3cccnc32)CC1 (stereo not drawn) | > 40000 |  |  |  |
| CC(=O)C1CCC(C(=O)N2CCN(C3c4ccc(Cl)cc4CCc4cccnc43)CC2)CC1 (stereo not drawn) | > 43000 | 4900 | 1240 |  |
| CN1CCC(OC(=O)N2CCN(C3c4ccc(Cl)cc4CCc4cc(Br)cnc43)CC2)CC1 (stereo not drawn) |  | > 5000 | 310 |  |
| O=C(Cc1ccc(Br)cc1)N1CCN(C2c3ccc(Cl)cc3CCc3cccnc32)CC1 (stereo not drawn) | > 50000 | 5100 |  |  |
| CN1CCC(NC(=O)N2CCN(C3c4ccc(Cl)cc4CCc4cc(Br)cnc43)CC2)CC1 (stereo not drawn) | > 38000 | 530 | 41 |  |
| O=C(Oc1cccnc1)N1CCN([C@H]2c3ccc(Cl)cc3CCc3cccnc32)CC1 |  | 3900 | 820 |  |
| N[C@@H](CO)C(=O)N1CCC(CC(=O)N2CCN(C3c4ccc(Cl)cc4CCc4cc(Br)cnc43)CC2)CC1 (stereo partly drawn) | > 33000 | 1050 | 104 |  |
| O=C(Oc1cccnc1)N1CCN([C@@H]2c3ccc(Cl)cc3CCc3cccnc32)CC1 |  | 6900 | 1280 |  |
| O=C(Nc1cc[n+]([O-])cc1)N1CCN(C2c3ccc(Cl)cc3CCc3cc(Br)cnc32)CC1 (stereo not drawn) |  | 5800 | 210 |  |
| CC(C)(C(=O)N1CCN(C2c3ccc(Cl)cc3CCc3cc(Br)cnc32)CC1)c1cccnc1 (stereo not drawn) |  | 900 | 300 |  |
| CC(=O)N1CCC(CC(=O)N2CCN(C3c4ccc(Cl)cc4CCc4cc(Br)cnc43)CC2)CC1 (stereo not drawn) | > 34000 | 590 | 102 | AUC at 24 h [4]: 9510 ng·h/mL; AUC at 24 h [5]: 2740 ng·h/mL; bioavailability [6]: 28.8%; Cmax [7]: 3000 nM; Time above IC50 (Mus musculus [8]): 2 h; half-life [9]: 0.37 h |
| CC(=O)N1CCC(CC(=O)N2CCN([C@H]3c4ccc(Cl)cc4CCc4cccnc43)CC2)CC1 |  | 6200 | 1600 |  |
| O=C(Cc1ccc[n+]([O-])c1)N1CCN(C2c3ccc(Cl)cc3CCc3ccc[n+]([O-])c32)CC1 (stereo not drawn) |  | > 20000 | 3800 |  |
| CCCC[C@H]1CN(C2c3ccc(Cl)cc3CCc3cc(Br)cnc32)CCN1C(=O)Cc1cc[n+]([O-])cc1 (stereo partly drawn) | > 34200 | 630 | 60 | AUC at 24 h [10]: 43200 ng·h/mL; AUC at 24 h [4]: 91400 ng·h/mL; bioavailability [11]: 47%; Cmax [12]: 11500 nM; Time above IC50 (Mus musculus [13]): 7 h; half-life [14]: 2 h |
| COCC[C@H]1CN(C2c3ccc(Cl)cc3CCc3cc(Br)cnc32)CCN1C(=O)CC1CCN(C(N)=O)CC1 (stereo partly drawn) |  | 1700 | 92 |  |
| CN1CCCC(CC(=O)N2CCN(C3c4ccc(Cl)cc4CCc4cccnc43)CC2)C1 (stereo not drawn) |  | 2400 | 1190 |  |
| O=C(Cc1cccnc1)N1CCN(C2c3ccc(Cl)cc3CCc3cc(Br)cnc32)CC1 (stereo not drawn) | > 10000 | 850 | 170 |  |
| CCCC[C@H]1CN(C2c3ccc(Cl)cc3CCc3cc(Br)cnc32)CCN1C(=O)CC1CCN(C(N)=O)CC1 (stereo partly drawn) |  | 600 | 27 |  |
| CC(C)(C(=O)N1CCN(C2c3ccc(Cl)cc3CCc3cccnc32)CC1)c1cccnc1 (stereo not drawn) |  | 6100 |  |  |
| CN1CCC(CC(=O)N2CCN(C3c4ccc(Cl)cc4CCc4c(Cl)ccnc43)CC2)CC1 (stereo not drawn) |  | 5700 | 450 |  |
| CC(C)(C(=O)N1CCN(C2c3ccc(Cl)cc3CCc3cc(Br)cnc32)CC1)c1cc[n+]([O-])cc1 (stereo not drawn) |  | 5000 | 390 |  |
| O=C(Nc1cccnc1)N1CCN(C2c3ccc(Cl)cc3CCc3cc(Br)cnc32)CC1 (stereo not drawn) | > 10000 | 3700 | 210 |  |
| CC(=O)N1CCC(C(=O)N2CCN([C@H]3c4ccc(Cl)cc4CCc4cccnc43)CC2)CC1 |  | 6500 | 1800 |  |
| O=C(C(c1ccccc1)c1ccccc1)N1CCN(C2c3ccc(Cl)cc3CCc3cccnc32)CC1 (stereo not drawn) | > 50000 |  |  |  |
| CCCNC(=O)N1CCC(CC(=O)N2CCN(C3c4ccc(Cl)cc4CCc4cc(Br)cnc43)CC2)CC1 (stereo not drawn) | > 33000 | 1500 | 100 |  |
| O=C(CC1CCNCC1)N1CCN([C@@H]2c3ccc(Cl)cc3CCc3cc(Br)cnc32)CC1 |  | 560 | 87 |  |
| CN1CCCC(CC(=O)N2CCN(C3c4ccc(Cl)cc4CCc4cc(Br)cnc43)CC2)C1 (stereo not drawn) | > 38000 |  |  | AUC at 24 h [4]: 14900 ng·h/mL; AUC at 24 h [5]: 17000 ng·h/mL; bioavailability [6]: 100%; Cmax [7]: 2000 nM; Time above IC50 (Mus musculus [8]): 24 h; half-life [9]: 5.7 h |
| O=C(Nc1ccccn1)N1CCN(C2c3ccc(Cl)cc3CCc3cccnc32)CC1 (stereo not drawn) | > 46000 | 1300 |  |  |
